Source: ChEMBL document CHEMBL2034979, “Design, synthesis and antiviral activity of novel quinazolinones” (Eur J Med Chem, 2012)

Key:
[1] = Cytotoxicity against human TZM-bl cells at 10 uM after 48 hrs by MTT assay; format: cell-based
How it was run: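 TZM-bl cells plated and held 18 h at 37 °C, then exposed to compounds for 48 h. MTT (5 mg/mL stock, 20 µL per well) added and incubated 3 h at 37 °C. Plates shaken 10 min at room temperature. OD550 read against a 690 nm reference. Single test concentration of 10 µM.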

[2] = system: Human immunodeficiency virus; test: Antiviral activity against HIV infected in human TZM-bl cells at 10 uM after 48 hrs by luciferase-based reporter gene assay; format: functional; conditions: Human immunodeficiency virus 1, TZM-bl
How it was run: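 TZM-bl cells seeded at 10^4 cells/well. Next day, compounds were added at 10 µM with AZT and MK-0518 reference controls, then pseudotyped HIV-1 was added (final DMSO 2%). Plates were incubated 48 h at 37 °C in humidified CO2. Steady-Glo substrate was added, cells lysed 20 min in the dark, and luciferase luminescence was read.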

[3] = system: Tobacco mosaic virus; test: In vivo antiviral activity against TMV assessed as viral inactivation effect at 500 ug/mL; format: functional
[4] = system: Tobacco mosaic virus; test: In vivo antiviral activity against TMV assessed as curative effect at 500 ug/mL; format: functional
[5] = system: Tobacco mosaic virus; test: In vivo antiviral activity against TMV assessed as protection effect at 500 ug/mL; format: functional
[6] = system: Tobacco mosaic virus; test: In vitro antiviral activity against TMV assessed as inhibition rate at 500 ug/mL; format: functional

Structure (SMILES) | Activity [1] | inhibition at 10 µM [2] | Activity [3] | Activity [4] | Activity [5] | inhibition at 500 µg/mL [6]
CCCCc1nc2ccc(C(=O)NCc3ccc(F)cc3)c(OC)c2c(=O)n1C | Non-toxic | 19.1% | – | – | – | –
COc1c(C(=O)NCc2ccc(F)cc2)ccc2nc(-c3ccc(F)cc3)n(C)c(=O)c12 | Non-toxic | 27.6% | 13.3% | 8.2% | 7.4% | –
Cn1c(-c2ccc(F)cc2)nc2ccc(C(=O)NCc3ccc(F)cc3)c(O)c2c1=O | Non-toxic | 68.4% | – | – | – | –
NC(=O)c1ncn([C@@H]2O[C@H](CO)[C@@H](O)[C@H]2O)n1 [RIBAVIRIN] | – | – | 34.2% | 32.7% | 39.6% | 38.5%
COc1c(C(=O)NCc2ccc(F)cc2)ccc2c1C(=O)N(C)C(c1ccccn1)N2 (centres undefined) | Non-toxic | 9.9% | 15.2% | 0% | 8.7% | 0%
Cn1c(-c2ccco2)nc2ccc(C(=O)NCc3ccc(F)cc3)c(O)c2c1=O | Non-toxic | -9.2% | – | – | – | –
COc1c(C(=O)NCc2ccc(F)cc2)ccc2nc(-c3ccccn3)n(C)c(=O)c12 | Non-toxic | 44.6% | 29.4% | 17.6% | 19.5% | 21.3%
COc1c(C(=O)NCc2ccc(F)cc2)ccc2nc(-c3ccc([N+](=O)[O-])cc3)n(C)c(=O)c12 | Non-toxic | -3.8% | – | – | – | –
COc1c(C(=O)NCc2ccc(F)cc2)ccc2c1C(=O)N(C)C(Cc1ccc(F)cc1)N2 (centres undefined) | Non-toxic | 15.6% | – | – | – | –
COc1c(C(=O)NCc2ccc(F)cc2)ccc2nc(-c3cccs3)n(C)c(=O)c12 | Non-toxic | 25.1% | 20.4% | 9.4% | 12.7% | 0%
CCCCc1nc2ccc(C(=O)NCc3ccc(F)cc3)c(O)c2c(=O)n1C | Non-toxic | 2.4% | – | – | – | –
Cn1c(-c2ccc([N+](=O)[O-])cc2)nc2ccc(C(=O)NCc3ccc(F)cc3)c(O)c2c1=O | Non-toxic | 77.5% | – | – | – | –
COc1c(C(=O)NCc2ccc(F)cc2)ccc2nc(-c3ccco3)n(C)c(=O)c12 | Non-toxic | 1.6% | 0% | 8.9% | 11.7% | 10%
COc1c(C(=O)NCc2ccc(F)cc2)ccc2nc(Cc3ccc([N+](=O)[O-])cc3)n(C)c(=O)c12 | Non-toxic | -33.8% | 0% | 0% | 12.4% | –
Cn1c(Cc2ccc([N+](=O)[O-])cc2)nc2ccc(C(=O)NCc3ccc(F)cc3)c(O)c2c1=O | Non-toxic | 29% | 12.7% | 13.3% | 16.8% | 18.4%
CCCCC1Nc2ccc(C(=O)NCc3ccc(F)cc3)c(OC)c2C(=O)N1C (centres undefined) | Non-toxic | 3.2% | – | – | – | –
COc1c(C(=O)NCc2ccc(F)cc2)ccc2c1C(=O)N(C)C(c1ccc(F)cc1)N2 (centres undefined) | Non-toxic | 31% | 30.4% | 26.3% | 28.9% | 24.2%
COc1c(C(=O)NCc2ccc(F)cc2)ccc2c1C(=O)N(C)C(Cc1ccc([N+](=O)[O-])cc1)N2 (centres undefined) | Non-toxic | -17.7% | – | – | – | –
Cn1c(Cc2ccc(F)cc2)nc2ccc(C(=O)NCc3ccc(F)cc3)c(O)c2c1=O | Non-toxic | 49.5% | – | – | – | –
COc1c(C(=O)NCc2ccc(F)cc2)ccc2nc(Cc3ccc(F)cc3)n(C)c(=O)c12 | Non-toxic | -27.4% | 10.6% | 15.2% | 17.7% | 21.2%
COc1c(C(=O)NCc2ccc(F)cc2)ccc2c1C(=O)N(C)C(c1ccco1)N2 (centres undefined) | Non-toxic | 8.1% | 8.2% | 0% | 0% | 7.5%
Cc1cn([C@H]2C[C@H](N=[N+]=[N-])[C@@H](CO)O2)c(=O)[nH]c1=O [ZIDOVUDINE] | – | 98.1% | – | – | – | –
COc1c(C(=O)NCc2ccc(F)cc2)ccc2c1C(=O)N(C)C(c1ccc([N+](=O)[O-])cc1)N2 (centres undefined) | Non-toxic | 64.9% | 18.9% | 15% | 20.3% | 19.5%
COc1c(C(=O)NCc2ccc(F)cc2)ccc2c1C(=O)N(C)C(c1cccs1)N2 (centres undefined) | Non-toxic | 17.5% | 13.7% | 0% | 5.4% | 16.3%
Cn1c(-c2ccccn2)nc2ccc(C(=O)NCc3ccc(F)cc3)c(O)c2c1=O | Non-toxic | -11% | – | – | – | –
Cc1nnc(C(=O)NC(C)(C)c2nc(C(=O)NCc3ccc(F)cc3)c(O)c(=O)n2C)o1 [RALTEGRAVIR] | – | 95.2% | – | – | – | –
Cn1c(-c2cccs2)nc2ccc(C(=O)NCc3ccc(F)cc3)c(O)c2c1=O | Non-toxic | 33.2% | 8.2% | 10.9% | 9.8% | 14.5%
